The species entered for assay [1] is Cavia porcellus. Briefly: Negative inotropic activity in guinea pig left atrium. It is filed as functional. The conditions noted are these: Cardiac atrium. The method in brief: (§1)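 Guinea-pig left atria driven at 1 Hz (0.6-0.8 ms pulses, about 50% threshold voltage) in PSS, 35 °C, pH 7.4, 95% O2/5% CO2. Isometric tension recorded. Cumulative concentrations 0.01-100 μM in DMSO (≤0.3%), each to steady state. Percent decrease in developed tension, n = 4-6. EC50 by Probit analysis.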

Assay [2] has as its target T1, Voltage-dependent L-type calcium channel subunit alpha-1C (Rattus norvegicus, UniProt P22002). Briefly: Inhibition of [3H]diltiazem binding to Sprague-Dawley rat cardiomyocytes. The method in brief: (§2)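 Cardiomyocytes from male Sprague-Dawley rats, isolated by Langendorff perfusion and stored frozen (200 μg per tube). Incubated with 5 nM [3H]diltiazem and test ligand (0.1 nM-100 μM) in 50 mM Tris pH 7.4, 25 °C, 90 min. Bound ligand separated by filtration. Nonspecific binding with 100 μM diltiazem. Triplicates. pIC50 from sigmoidal fit; Ki by Cheng-Prusoff.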

The species named for assay [3] is Cavia porcellus. Briefly: Antagonist activity against calcium channel assessed as inhibition of calcium-induced contraction of potassium ion-depolarized guinea pig ileum longitudinal smooth muscle. It is filed as functional. The method, boiled down:
(§3)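 Guinea-pig ileum longitudinal smooth muscle segments (2 cm) held at 300-400 mg resting tension, 37 °C, in oxygenated (100% O2) Hepes-buffered PSS at pH 7.4. Isometric contraction recorded. Inhibition expressed as percentage of control. Probit log concentration–response analysis, n = 6-8.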

The species entered for assay [4] is Cavia porcellus. Briefly: Cardiac activity in guinea pig heart measured as decrease in left ventricular pressure at 1 uM relative to control. The assay is classed as functional. The arrangement: scale not given: the % may be the effect or the level left. The method in brief: (§4)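 Langendorff-perfused isolated hearts from female guinea-pigs (300-400 g). Compounds given cumulatively at 0.001-1 μM, each step held to steady state (about 30 min). Read-outs: surface ECG (PR interval, heart rate), intraventricular balloon +(dP/dt)max and coronary perfusion pressure. Results given as percent change from basal at 1 μM, mean ± SEM.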

Assay [5] is filed under the species Cavia porcellus. The assay is described as follows: Negative inotropic activity in guinea pig left atrium at 50 uM. The assay is classed as functional, Cardiac atrium. The method, boiled down: as §1
The species entered for assay [6] is Cavia porcellus. The assay is described as follows: Negative inotropic activity in guinea pig left ventricular papillary muscle at 50 uM. The assay is classed as functional, Muscle tissue.
Assay [7] is filed under the species Cavia porcellus. The assay is described as follows: Vasorelaxant activity assessed as inhibition of calcium-induced contraction of potassium ion-depolarized guinea pig aortic strips at 100 uM. It is filed as functional, Aorta. Details: scale not given: the % may be the effect or the level left. The method in brief:
(§5)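 Helicoidal guinea-pig aortic strips in aerated PSS at 35 °C, contracted with 80 mM KCl (K+ substituted for Na+). At plateau (about 45 min), compounds added cumulatively at 0.1-500 μM in DMSO vehicle. Relaxation measured isometrically. IC50 by Probit analysis, n = 6-8.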

The species entered for assay [8] is Cavia porcellus. Briefly: Antagonist activity against calcium channel assessed as inhibition of carbachol-induced tonic contraction of guinea pig ileum longitudinal smooth muscle. The assay is classed as functional. The method in brief:
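Guinea-pig ileum longitudinal smooth muscle segments (2 cm), 300-400 mg resting tension, 37 °C, oxygenated Hepes-buffered PSS at pH 7.4, equilibrated 1 h. Two control carbachol curves run 30 min apart. Test agent (10 μM) added 30 min before the carbachol curve. Isometric inhibition expressed as percent of control.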

For assay [9], the species on record is Cavia porcellus. Briefly: Negative chronotropic activity in guinea pig right atrium at 50 uM. It is filed as functional, Cardiac atrium. The method, boiled down: (§6)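 Spontaneously beating guinea-pig right atria in PSS, 35 °C, pH 7.4, 95% O2/5% CO2. Cumulative concentrations 0.01-100 μM in DMSO (≤0.3% in bath), each to steady state. Rate decrease taken as percent of control (pretreatment 170-195 beats/min), n = 6-8. EC30 by Probit analysis.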

For assay [10], the species on record is Cavia porcellus. Briefly: Negative inotropic activity in guinea pig left ventricular papillary muscle. The assay is classed as functional. The following applies: Muscle tissue.
Assay [11] is filed under the species Cavia porcellus. The assay is described as follows: Cardiac activity in guinea pig heart measured as decrease in heart rate at 1 uM by ECG relative to control. It is filed as functional. Details: scale not given: the % may be the effect or the level left. The method in brief:
as §4

For assay [12], the species on record is Cavia porcellus. The assay is described as follows: Antagonist activity against calcium channel assessed as inhibition of calcium-induced contraction of potassium ion-depolarized guinea pig ileum longitudinal smooth muscle at 50 uM. It is filed as functional. Details: scale not given: the % may be the effect or the level left. The method, boiled down: as §3

For assay [13], the species on record is Cavia porcellus. Briefly: Cardiac activity in guinea pig heart measured as decrease in coronary perfusion pressure at 1 uM relative to control. The assay is classed as functional. The arrangement: scale not given: the % may be the effect or the level left. The method in brief: as §4
The species named for assay [14] is Cavia porcellus. The assay is described as follows: Cardiac activity in guinea pig heart measured as prolongation of atrioventricular conduction time at 1 uM relative to control. It is filed as functional. The method in brief: as §4
The species named for assay [15] is Cavia porcellus. The assay is described as follows: Negative chronotropic activity in guinea pig right atrium. It is filed as functional. The conditions noted are these: Cardiac atrium. The method, boiled down:
as §6

The species entered for assay [16] is Cavia porcellus. Briefly: Negative inotropic activity in guinea pig left atrium at 10 uM. The assay is classed as functional, Cardiac atrium. The method, boiled down: as §1
The species named for assay [17] is Cavia porcellus. Briefly: Vasorelaxant activity assessed as inhibition of calcium-induced contraction of potassium ion-depolarized guinea pig aortic strips. The assay is classed as functional. The conditions noted are these: Aorta. The method in brief: as §5
The species entered for assay [18] is Cavia porcellus. The assay is described as follows: Negative chronotropic activity in guinea pig right atrium at 10 uM. It is filed as functional, Cardiac atrium. The method in brief:
as §6

The species entered for assay [19] is Cavia porcellus. Briefly: Negative inotropic activity in guinea pig left atrium at 100 uM. The assay is classed as functional, Cardiac atrium. The following applies: in the assay text read “50 uM” for “100 uM”. The method, boiled down:
as §1

The species named for assay [20] is Cavia porcellus. Briefly: Negative chronotropic activity in guinea pig right atrium at 100 uM. It is filed as functional, Cardiac atrium. The following applies: in the assay text read “50 uM” for “100 uM”. The method, boiled down:
as §6

The species named for assay [21] is Cavia porcellus. Briefly: Negative chronotropic activity in guinea pig right atrium at 5 uM. It is filed as functional, Cardiac atrium. The method, boiled down:
as §6

For assay [22], the species on record is Cavia porcellus. Briefly: Negative inotropic activity in guinea pig left atrium at 5 uM. The assay is classed as functional, Cardiac atrium. The method in brief:
as §1

The species entered for assay [23] is Cavia porcellus. Briefly: Negative inotropic activity in guinea pig left atrium at 1 uM. The assay is classed as functional, Cardiac atrium. The method in brief: as §1
Assay [24] is filed under the species Cavia porcellus. Briefly: Antagonist activity against calcium channel assessed as inhibition of calcium-induced contraction of potassium ion-depolarized guinea pig ileum longitudinal smooth muscle at 10 uM. The assay is classed as functional. The arrangement: scale not given: the % may be the effect or the level left. The method in brief:
as §3

Assay [25] is filed under the species Cavia porcellus. The assay is described as follows: Cardiac activity in guinea pig heart measured as increase in coronary perfusion pressure at 1 uM relative to control. The assay is classed as functional. The method, boiled down:
as §4

The species entered for assay [26] is Cavia porcellus. The assay is described as follows: Negative inotropic activity in guinea pig left ventricular papillary muscle at 10 uM. It is filed as functional, Muscle tissue.
Assay [27] deals with T1, Voltage-dependent L-type calcium channel subunit alpha-1C. Briefly: Inhibition of [3H]diltiazem binding to Sprague-Dawley rat cardiomyocytes at 10 nM relative to control. The following applies: read-out: Activity. The method in brief:
as §2

The species entered for assay [28] is Cavia porcellus. Briefly: Antagonist activity against calcium channel assessed as inhibition of calcium-induced contraction of potassium ion-depolarized guinea pig ileum longitudinal smooth muscle at 100 uM. The arrangement: scale not given: the % may be the effect or the level left. The assay is classed as functional. The method, boiled down:
as §3

The species entered for assay [29] is Cavia porcellus. The assay is described as follows: Negative inotropic activity in guinea pig left ventricular papillary muscle at 500 uM. It is filed as functional, Muscle tissue.

The values below come from ChEMBL document CHEMBL1146021, “Calcium channel antagonists discovered by a multidisciplinary approach” (J Med Chem, 2006).

The structures appear in SMILES notation. Calls of active or inactive are those of the source.

T1 sequence (P22002 whole entry, the tested form may be a part): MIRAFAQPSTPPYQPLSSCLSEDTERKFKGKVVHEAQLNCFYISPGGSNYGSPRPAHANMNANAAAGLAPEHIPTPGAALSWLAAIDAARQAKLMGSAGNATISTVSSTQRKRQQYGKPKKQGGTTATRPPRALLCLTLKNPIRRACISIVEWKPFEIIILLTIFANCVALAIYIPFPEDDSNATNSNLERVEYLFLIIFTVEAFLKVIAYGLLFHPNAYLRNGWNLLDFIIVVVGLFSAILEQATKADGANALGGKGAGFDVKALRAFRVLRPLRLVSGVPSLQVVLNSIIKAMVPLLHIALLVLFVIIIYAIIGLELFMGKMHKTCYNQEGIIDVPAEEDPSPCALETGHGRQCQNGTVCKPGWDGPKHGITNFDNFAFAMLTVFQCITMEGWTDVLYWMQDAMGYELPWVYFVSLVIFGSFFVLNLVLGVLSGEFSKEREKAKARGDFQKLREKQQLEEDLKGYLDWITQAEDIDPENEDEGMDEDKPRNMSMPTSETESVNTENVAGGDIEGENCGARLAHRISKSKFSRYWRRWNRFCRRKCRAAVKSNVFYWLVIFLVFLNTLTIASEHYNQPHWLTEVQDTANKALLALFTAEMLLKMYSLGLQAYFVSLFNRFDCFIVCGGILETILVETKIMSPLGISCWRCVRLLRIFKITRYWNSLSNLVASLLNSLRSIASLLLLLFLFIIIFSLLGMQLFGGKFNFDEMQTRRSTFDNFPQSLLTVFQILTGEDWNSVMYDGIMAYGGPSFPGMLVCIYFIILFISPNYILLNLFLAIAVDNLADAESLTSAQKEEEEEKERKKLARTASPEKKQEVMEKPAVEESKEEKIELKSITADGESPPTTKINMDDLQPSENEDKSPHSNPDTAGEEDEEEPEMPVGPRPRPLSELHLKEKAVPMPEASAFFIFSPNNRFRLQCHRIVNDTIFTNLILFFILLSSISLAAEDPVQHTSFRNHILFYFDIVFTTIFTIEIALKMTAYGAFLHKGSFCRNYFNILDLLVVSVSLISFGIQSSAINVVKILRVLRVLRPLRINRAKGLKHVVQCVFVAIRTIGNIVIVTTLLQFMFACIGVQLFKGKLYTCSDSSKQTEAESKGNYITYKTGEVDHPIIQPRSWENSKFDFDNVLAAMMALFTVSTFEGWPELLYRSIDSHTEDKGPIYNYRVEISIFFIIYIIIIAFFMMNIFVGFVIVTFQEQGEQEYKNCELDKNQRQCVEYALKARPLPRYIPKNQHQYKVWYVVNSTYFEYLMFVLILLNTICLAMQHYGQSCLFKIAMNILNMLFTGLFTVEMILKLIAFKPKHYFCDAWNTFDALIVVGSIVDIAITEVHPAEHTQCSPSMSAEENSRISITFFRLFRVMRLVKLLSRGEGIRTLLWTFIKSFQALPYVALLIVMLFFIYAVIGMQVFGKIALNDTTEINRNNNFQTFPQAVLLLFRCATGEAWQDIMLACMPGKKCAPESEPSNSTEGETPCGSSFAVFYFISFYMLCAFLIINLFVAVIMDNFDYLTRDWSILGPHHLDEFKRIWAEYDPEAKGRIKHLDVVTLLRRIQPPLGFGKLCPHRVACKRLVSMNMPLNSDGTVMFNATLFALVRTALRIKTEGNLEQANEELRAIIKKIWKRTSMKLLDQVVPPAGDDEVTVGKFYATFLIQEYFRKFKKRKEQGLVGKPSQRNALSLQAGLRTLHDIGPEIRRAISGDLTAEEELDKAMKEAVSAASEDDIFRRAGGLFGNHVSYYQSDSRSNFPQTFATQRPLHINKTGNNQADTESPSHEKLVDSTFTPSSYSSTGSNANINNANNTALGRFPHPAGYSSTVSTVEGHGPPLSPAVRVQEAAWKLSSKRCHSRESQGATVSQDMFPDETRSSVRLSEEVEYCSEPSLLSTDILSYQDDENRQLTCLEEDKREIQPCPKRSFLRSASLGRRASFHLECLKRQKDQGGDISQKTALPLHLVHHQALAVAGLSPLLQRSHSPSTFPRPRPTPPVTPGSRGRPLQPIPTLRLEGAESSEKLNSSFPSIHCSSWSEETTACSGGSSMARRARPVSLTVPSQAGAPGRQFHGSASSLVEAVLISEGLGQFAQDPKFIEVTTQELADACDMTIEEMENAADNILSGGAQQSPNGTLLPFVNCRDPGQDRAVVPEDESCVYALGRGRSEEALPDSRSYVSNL

As a reminder, the EC50 is the concentration needed to bring the measured effect to its halfway point. The term Ki denotes the equilibrium dissociation constant of an inhibitor or competing ligand from its target. As a reminder, the IC50 is the concentration at which inhibition is half-maximal. Broadly, the EC30 is the concentration needed for an effect of 30%. For the compound `O=S(=O)(c1ccc(Cl)cc1)N(C1CCNCC1)C1CC1`, the figures for the half-maximal effective concentration (EC50) in the assay listed under Cavia porcellus [1], in the assay filed under Cavia porcellus [3] and in the assay listed under Cavia porcellus [10] were 313 nM, 14200 nM and 10200 nM, respectively. Moreover, the Ki in assay [2] is 3020 nM. The Activity is recorded as 12% in the assay listed under Cavia porcellus [4]; 76% in the assay filed under Cavia porcellus [5]; 78% in the assay listed under Cavia porcellus [6]; 19% in the assay filed under Cavia porcellus [7]; 64% in the assay listed under Cavia porcellus [9]; 12% in the assay listed under Cavia porcellus [11]. Moreover, the Activity worked out at 89% in the assay filed under Cavia porcellus [12] and 13% in the assay listed under Cavia porcellus [13]. Also, in the assay filed under Cavia porcellus [8], the half-maximal inhibitory concentration (IC50) came to 34500 nM. In addition, the outcome in the assay filed under Cavia porcellus [14] was inactive. Further, the concentration for an effect of 30% (EC30) in the assay filed under Cavia porcellus [15] came to 480 nM.

In the assay listed under Cavia porcellus [1], `CSC1=NCCCN1S(=O)(=O)c1ccc(Cl)cc1` came in with an EC50 of 1330 nM. Moreover, the results for the Activity in the assay listed under Cavia porcellus [16], in the assay filed under Cavia porcellus [7] and in the assay filed under Cavia porcellus [18] were 92%, 57% and 5%, respectively. The IC50 in the assay listed under Cavia porcellus [17] came out at 25100 nM.

With `CC(C)(C)N(OC(=O)c1ccccc1)C(=O)C(F)(F)F`, the EC50 in the assay filed under Cavia porcellus [1] came to 6130 nM. Further, the Activity in the assay filed under Cavia porcellus [7] turned out to be 10%; in the assay filed under Cavia porcellus [19], 52%; in the assay listed under Cavia porcellus [20] it was 7%.

The compound `C=CCN(CC=C)S(=O)(=O)c1ccc(Cl)cc1` returned an EC50 in the assay listed under Cavia porcellus [1] of 1170 nM. Besides, the values for the Activity in the assay listed under Cavia porcellus [7], in the assay filed under Cavia porcellus [19] and in the assay filed under Cavia porcellus [18] were 42%, 98% and 6%, respectively.

In the case of `CCN(c1ccccc1)S(=O)(=O)c1ccc(Cl)cc1`, it took 300 nM to reach a half-maximal effect in the assay filed under Cavia porcellus [1] (EC50). In addition, the results for the Activity in the assay listed under Cavia porcellus [21], in the assay filed under Cavia porcellus [7] and in the assay listed under Cavia porcellus [22] were 7%, 46% and 90%, respectively.

`CCO[C@@]1(c2ccc(Br)cc2)SC=C(C)n2c1noc2=O`: the Activity in the assay listed under Cavia porcellus [7] is reported as 7%; in the assay filed under Cavia porcellus [23] it was 47%; in the assay filed under Cavia porcellus [9] it was 15%.

`O=S(=O)(c1ccc(Br)cc1)N1CCCCCC1` displayed an EC50 in the assay filed under Cavia porcellus [1] of 360 nM. The Activity in the assay filed under Cavia porcellus [5] came out at 91%; in the assay filed under Cavia porcellus [7], 33%; in the assay filed under Cavia porcellus [9] it was 4%.

`O=S(=O)(c1ccc(Cl)cc1)N1CCC[C@@H]1c1cccs1`: the Activity in the assay listed under Cavia porcellus [24] is 90%; in the assay filed under Cavia porcellus [25], 17%; in the assay filed under Cavia porcellus [4], 6%; in the assay listed under Cavia porcellus [7], 74%; in the assay filed under Cavia porcellus [26], 93%; in the assay filed under Cavia porcellus [18], 4%. The Activity in the assay listed under Cavia porcellus [22] came out at 84%; in the assay listed under Cavia porcellus [14], 20%. Besides, the figures for the EC50 in the assay listed under Cavia porcellus [1], in the assay listed under Cavia porcellus [3] and in the assay listed under Cavia porcellus [10] were 310 nM, 1180 nM and 1380 nM, respectively. The 50% inhibitory concentration (IC50) in the assay listed under Cavia porcellus [8] came to 8210 nM; in the assay listed under Cavia porcellus [17], 5620 nM. Also, the result in the assay listed under Cavia porcellus [11] was inactive. For the same compound, the inhibition at 0.01 µM in assay [27] is -24.8%.

In the assay listed under Cavia porcellus [1], `CCOC1(c2ccc(Br)cc2)SC=C(C)n2c1noc2=O` (centres undefined) had an EC50 of 40 nM. Moreover, the Activity was 3% in the assay listed under Cavia porcellus [28]; 3% in the assay filed under Cavia porcellus [4]; 19% in the assay filed under Cavia porcellus [7]; 77% in the assay listed under Cavia porcellus [23]; 5% in the assay listed under Cavia porcellus [20]; 14% in the assay listed under Cavia porcellus [11]. Further, the Activity in the assay listed under Cavia porcellus [13] turned out to be 9%; in the assay listed under Cavia porcellus [29], 2%; in the assay filed under Cavia porcellus [14], 32%. Besides, the IC50 in the assay listed under Cavia porcellus [8] worked out at 40000 nM.

With `CCO[C@]1(c2ccc(Br)cc2)SC=C(C)n2c1noc2=O`, in the assay filed under Cavia porcellus [1], the EC50 is 70 nM. In addition, the values for the Activity in the assay listed under Cavia porcellus [7], in the assay filed under Cavia porcellus [23] and in the assay filed under Cavia porcellus [18] were 11%, 58% and 16%, respectively.
